CHO parental Ca – counter-screen: ATP calcium response change in parental CHO cells. parental CHO-K1, ATP-induced calcium, Fluo-8 fluorescence. inhibition, % at 5.6 µM. 330,000 tested, 0.63% active. AID 463079;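 active means inhibition above that plate's mean sample inhibition plus 3 SD, cut at about 26% in these data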
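Assay system: untransfected parental CHO cell line. Also added: ATP agonist challenge. Dosing: one dose, 5.6 µM nominal. Measured by: Fluo-8 fluorescence. Read-out: % inhibition. Benchmarks: ATP wells versus no-ATP DMSO wells. Repeats: no replicates.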
OX1R antag-1 – blocks the human orexin 1 receptor. O43613. inhibition, % at 6.6 µM. 330,000 tested, 1.8% active. OX1R-expressing cells, FRET antagonist read-out; in the data active means inhibition mostly above about 38%, no sharp cut-off; inactive means mostly below about 40%
GPR7 antag – antagonists of human GPR7 (neuropeptides B/W receptor 1); GPR7-expressing cells, fluorescence antagonist assay; inhibition, % at 4.4 µM; 290,000 tested, 1.1% active; in the data active means inhibition above about 16%, passing the limit was not always enough;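 further: cells stimulated with the agonist NPW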
Target sequence (P48145 whole entry, looked up): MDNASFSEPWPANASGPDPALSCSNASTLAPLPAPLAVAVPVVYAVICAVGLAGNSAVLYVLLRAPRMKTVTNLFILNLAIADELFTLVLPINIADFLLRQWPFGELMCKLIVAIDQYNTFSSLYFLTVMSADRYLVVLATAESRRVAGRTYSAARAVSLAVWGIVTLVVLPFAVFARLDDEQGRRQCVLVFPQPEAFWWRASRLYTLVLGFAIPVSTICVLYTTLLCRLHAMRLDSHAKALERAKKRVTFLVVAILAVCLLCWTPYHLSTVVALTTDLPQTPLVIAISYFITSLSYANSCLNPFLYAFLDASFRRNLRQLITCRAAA
OX1R antag-2 – human HCRTR1 antagonism; O43613; CHO/OX1R cells, Fluo-8 calcium fluorescence, orexin A; inhibition, % at 5 µM; 330,000 tested, 0.43% active; AID 434989;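 active means inhibition above its plate's threshold, mean inhibition of all tested compounds on the plate plus 3 SD, cut at about 37% in these data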
GalR3 antagonist – blocks the human galanin receptor 3. O60755. HEK293 GalR3-CNG cAMP membrane potential fluorescence; galR3 body fused to GalR1 C-terminus. inhibition, % at 3 µM. 360,000 tested, 0.44% active;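 active means inhibition above the screen-wide average plus 3 SD, cut at about 13% in these data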;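 further: forskolin and galanin both at EC90 stimulate the cells; cAMP rise reported by CNG channel membrane potential dye signal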
Target sequence (O60755 1-299 limits assumed): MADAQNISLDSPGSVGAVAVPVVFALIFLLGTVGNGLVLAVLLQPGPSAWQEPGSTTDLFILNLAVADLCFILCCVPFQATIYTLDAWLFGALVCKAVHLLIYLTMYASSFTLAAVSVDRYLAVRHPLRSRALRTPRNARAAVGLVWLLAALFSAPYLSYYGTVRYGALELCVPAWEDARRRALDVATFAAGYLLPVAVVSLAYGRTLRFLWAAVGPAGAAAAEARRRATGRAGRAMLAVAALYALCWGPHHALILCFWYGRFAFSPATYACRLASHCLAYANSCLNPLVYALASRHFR
GPR7 antag cf – human GPR7 antagonism, confirmation assay. GPR7-expressing cells, calcium fluorescence antagonist mode. 2,400 tested, 52% active. inhibition, % at 4.4 µM. shares compounds with GPR7 antag. AID 1952; in the data active means inhibition above about 24%;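 further: stimulated with the GPR7 agonist NPW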
MCHR1 antag – counter-screen for GPR7 antagonists: antagonists of human MCHR1 | MCHR1-expressing cells, fluorescence antagonist assay | inhibition, % at 4.4 µM | shares compounds with GPR7 antag | AID 2148 | 2,400 tested, 62% active; in the data active means inhibition above about 22%
OX1R Fluo8 conf – confirmation of human orexin 1 receptor antagonists | shares compounds with OX1R antag-2 | CHO/OX1R cells, orexin A calcium Fluo-8 fluorescence | inhibition, % at 5 µM | 1,100 tested, 38% active | AID 492963; in the data active means inhibition above about 29%
CHO Ca triplic – counter-screen for OX1R antagonists: effect in parental CHO cells; parental CHO-K1, ATP-induced calcium, Fluo-8 fluorescence; 1,100 tested, 9.3% active; AID 492965; shares compounds with OX1R antag-2; inhibition, % at 5.6 µM;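 active means inhibition above a per-plate limit, the mean inhibition of that plate's test compounds plus 3 SD, cut at about 25% in these data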
OX1R HTRF conf – confirmation of human orexin 1 receptor antagonists, HTRF format; OX1R-expressing cells, HTRF antagonist assay; shares compounds with OX1R antag-1; 1,800 tested, 49% active; inhibition, % at 6.6 µM; in the data active means inhibition above about 55%;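 further: CHO cells expressing OX1R stimulated with orexin A at about EC80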
CHO-K1 HTRF cnt – counter-screen: parental CHO-K1 HTRF response. shares compounds with OX1R antag-1. parental CHO-K1 cells, HTRF counterscreen. inhibition, % at 6.6 µM. 1,800 tested, 48% active. AID 493232; in the data active means inhibition above about 17%
GalR3 conf – confirmation of human galanin receptor 3 antagonists | shares compounds with GalR3 antagonist | HEK293 GalR3 CNG cAMP biosensor, membrane potential fluorescence; galR3 fused to GalR1 carboxy tail; challenged with forskolin and galanin at EC90 | inhibition, % at 3 µM | 1,600 tested, 59% active;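 active means inhibition above the primary screen's cutoff, the mean inhibition of all screened compounds plus 3 SD, cut at about 13% in these data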
CNG parental – parental cell agonism counter-screen for GalR3 antagonists. 1,600 tested, 10% active. HEK293-CNG parental cells, cAMP membrane potential fluorescence; normalised: DMSO wells 0%, forskolin wells 100%. shares compounds with GalR3 antagonist. activation, % at 3 µM. AID 652268; in the data active means activation above about 1.3%
Of the large screens only hits and unclear results are named; the others gave an inactive call (follow-up assays come after a bar, where shown). Sampled rows, rich in hits. Any-hit rate of the full collection: about 3.1%.

CC(C)Nc1oc(-c2cccc3ccccc23)nc1C#N	none
Cc1ccc2nc(SCC(=O)Nc3ccc(C(N)=O)cc3)[nH]c2c1	none
Cc1ccc(NC(=O)CSc2nn(-c3ccccc3)c(=S)s2)cc1S(=O)(=O)N(C)C	GPR7 antag 21, GalR3 antagonist 72 | GPR7 antag cf 56 | MCHR1 antag 68 | GalR3 conf 93 | CNG parental inactive
O=C(c1ccccc1)c1ccc(Cn2cc(-c3ccccc3)nn2)cc1	GPR7 antag 41, GalR3 antagonist 25 | GPR7 antag cf 47 | MCHR1 antag 61 | GalR3 conf 56 | CNG parental inactive
CN(C)S(=O)(=O)N1CCC(Oc2ccc(C(=O)NC3Cc4ccccc4C3)cc2)CC1	GPR7 antag 51, GalR3 antagonist 30 | GPR7 antag cf 66 | MCHR1 antag 75 | GalR3 conf 99 | CNG parental inactive
CCOc1cc(CNCc2ccccc2)ccc1OCc1ccc(Cl)cc1	CHO parental Ca 92, GPR7 antag 66, OX1R antag-2 69, GalR3 antagonist 42 | GPR7 antag cf 56 | MCHR1 antag 78 | GalR3 conf 26 | CNG parental 5.5
Cc1ccc([N+](=O)[O-])cc1S(=O)(=O)Nc1cccc(S(=O)(=O)Nc2ccccc2C(=O)O)c1	none (no result: GPR7 antag)
COc1ccc(OC(C)C(=O)N(C)Cc2nc(-c3ccc(OC)cc3)no2)cc1 (stereo unspecified)	none
COc1cccc(CN(C)C(=O)c2cc(COc3ccc4ncccc4c3)on2)c1	CHO parental Ca 66, GPR7 antag 33, GalR3 antagonist 88 | GPR7 antag cf 40 | MCHR1 antag 57 | GalR3 conf 99 | CNG parental inactive
CC(O)(c1ccc(F)c(F)c1)c1nc(-c2ccc(F)c(Cl)c2)cs1 (stereo unspecified)	none (no result: CHO parental Ca, OX1R antag-1, GPR7 antag, OX1R antag-2)
COC(=O)[C@@]12C[C@@H](CC(=O)NCCc3ccccc3OC)C(=O)N(Cc3ccc4c(c3)OCO4)C1=CCC(C)(C)C2	none (no result: CHO parental Ca, OX1R antag-1, GPR7 antag, OX1R antag-2)
CS(=O)(=O)c1nc(S(=O)(=O)c2ccc(Cl)cc2)c(NCCCn2ccnc2)s1	none
O=C(CSc1n[nH]c(=O)[nH]c1=O)c1ccc([N+](=O)[O-])cc1	OX1R antag-1 134, GPR7 antag 26 | GPR7 antag cf inactive | MCHR1 antag inactive | OX1R HTRF conf 56 | CHO-K1 HTRF cnt 80
CC(C)=CCC/C(C)=C/CNC(=O)C[C@H]1C[C@H](C(=O)N2CCCCC2)[C@@]2(C)c3[nH]c4ccc(Cl)cc4c3CCN2C1=O	none (no result: GPR7 antag)
COC(=O)[C@]12C[C@H](CC(=O)NCC3CCCCC3)C(=O)N(Cc3ccccc3)C1=C[C@H](C(C)C)O[C@@H]2C1CC1	none (no result: CHO parental Ca, OX1R antag-1, GPR7 antag, OX1R antag-2)
CN(C)CCCNS(=O)(=O)c1ccc(NC2CCCCCC2)c([N+](=O)[O-])c1	GPR7 antag 23, GalR3 antagonist 78 | GPR7 antag cf 48 | MCHR1 antag 51 | GalR3 conf 100 | CNG parental 1.6
COc1cccc(C(=O)N(Cc2ccco2)c2c(N)n(Cc3ccccc3)c(=O)[nH]c2=O)c1	none (no result: GPR7 antag)
COC(=O)C1CCCCN1C(=O)c1cc(COc2cccc3cnccc23)on1 (stereo unspecified)	CHO parental Ca 54, GPR7 antag 35, GalR3 antagonist 106 | GPR7 antag cf 28 | MCHR1 antag 53 | GalR3 conf 107 | CNG parental inactive
C=CCSc1nsc(NC(=O)Nc2ccc(F)cc2)n1	CHO parental Ca 51, OX1R antag-1 70, GPR7 antag 36, GalR3 antagonist 69 | GPR7 antag cf 61 | MCHR1 antag 61 | GalR3 conf 40 | CNG parental inactive
CC(=O)c1cccc(NS(=O)(=O)c2ccc(C(=O)Nc3ccccc3)cc2)c1	CHO parental Ca 71, OX1R antag-1 74, GPR7 antag 22, OX1R antag-2 70, GalR3 antagonist 56 | GPR7 antag cf 29 | MCHR1 antag 50 | GalR3 conf 71 | CNG parental inactive
COc1ccc(NS(=O)(=O)c2ccc(OC)c(N(C)S(=O)(=O)c3ccc(Cl)cc3)c2)cc1	GPR7 antag 27, OX1R antag-2 61, GalR3 antagonist 25 | GPR7 antag cf 29 | MCHR1 antag 52 | OX1R Fluo8 conf inactive | CHO Ca triplic 25 | GalR3 conf 62 | CNG parental inactive
Cc1ccc(-c2nc(CSCC(=O)N3CCN(c4ccccn4)CC3)c(C)o2)cc1	none
COc1ccc(/C(C#N)=C/c2ccccn2)cc1	none
CC(C)(C)C(=O)NC(=S)NNC(=O)c1ccc(Cl)cc1Cl	CHO parental Ca 52, GPR7 antag 32, OX1R antag-2 63, GalR3 antagonist 16 | GPR7 antag cf 40 | MCHR1 antag 37 | GalR3 conf 13 | CNG parental inactive
CCc1ccc(C2=NN(C(=O)CCC(=O)O)C(c3cccs3)C2)cc1 (stereo unspecified)	none
O=C(Nc1ccc(S(=O)(=O)N2CCCC2)cc1)c1ccc(CN2CCc3ccccc3C2)cc1	CHO parental Ca 38, GPR7 antag 28, OX1R antag-2 49, GalR3 antagonist 96 | GPR7 antag cf 47 | MCHR1 antag 63 | GalR3 conf 105 | CNG parental inactive
CN(Cc1ccccc1)C1=CC(=[N+]2CCCC2)CC(C)(C)C1	GPR7 antag 29, GalR3 antagonist 59 | GPR7 antag cf 49 | MCHR1 antag 38 | GalR3 conf 65 | CNG parental 2.3
O=C(NCc1ccc(F)cc1)C1CCCN1S(=O)(=O)c1ccc(F)cc1 (stereo unspecified)	none (no result: CHO parental Ca, OX1R antag-1, GPR7 antag, OX1R antag-2)
COc1ccc(Nc2nc(-c3cccnc3)cs2)c(OC)c1	none (no result: CHO parental Ca, OX1R antag-1, OX1R antag-2)
Cc1nnc2ccc(-c3ccc(NS(=O)(=O)c4ccc(Cl)s4)cc3)nn12	none (no result: GPR7 antag)
